Bioassay records deposited in PubChem by several laboratories.
Most compounds without a hit are left out; they make up all but 5.5% or so of the library.
STAT3 blocker – reduces IL-6 driven STAT3 reporter signal; U3A cells, IL-6 STAT3-luciferase reporter, luminescence; host cell line lacks STAT1; inhibition, % at 5.5 µM; hit rate 0.89% among 190,000;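 active = inhibition above the mean inhibition across all screened compounds plus 3 SD, cut at about 44% in these data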;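 note: 0% = DMSO only wells and 100% = 100 µM nifuroxazide control wells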
HSV augment – increases HSV replication in cells | HSV replication augmentation in cells, fold increase | maximum fold increase | hit rate 0.005% among 220,000 | AID 1956; in the data active = maximum fold increase above about 1.5; inconclusive = no clear call, values can overlap the other calls; tested in PC3 cells
KCC2 mod – modulators of human KCC2 chloride dependent transport; Q9H2X9; KCC2 cells, thallium flux FluoZin-2 fluorescence; B-score of Tl+ flux slope (higher = more flux/activation; lower = inhibition) at 10 µM; hit rate 2.2% among 190,000; AID 1456;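 active = thallium flux slope and its plate-corrected score both differing from the plate sample mean at a set confidence after two filtering rounds, in either direction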;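 note: slope of fluorescence scaled to starting intensity during 10 to 20 s after thallium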
STAT1 inh – inhibitors of IFN-gamma induced STAT1 signaling; hit rate 0.35% among 200,000; inhibition, % at 5.5 µM; AID 920; NIH 3T3 STAT1-luciferase reporter, luminescence;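 active = inhibition above a set limit, the mean inhibition across all tested compounds plus 3 SD, cut at about 34% in these data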;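 note: 0% = IFN-gamma with DMSO and 100% = IFN-gamma with 300 µM nifuroxazide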
STAT1 act – activators of IFN-gamma induced STAT1 signaling; AID 932; hit rate 2.6% among 200,000; activation (% of control), % at 5.5 µM; NIH 3T3 STAT1-luciferase reporter, luminescence; 100% = IFN-gamma alone, no compound;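 active = activation above the screen-wide mean activation plus 3 SD, cut at about 130% in these data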;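 note: raw ratio to IFN-gamma control signal so 100% means no change and 0% no light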
STAT3 act – STAT3 signaling activation | activation (% of control), % at 5.6 µM | U3A cells, IL-6 STAT3-luciferase reporter, luminescence; 100% = signal with IL-6 EC80 alone | hit rate 0.91% among 190,000;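 active = activation above the screen-wide mean of compound activation plus 3 SD, cut at about 130% in these data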;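 note: 0% = background luminescence of wells with medium and substrate only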
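Material: STAT1-lacking human U3A cells, STAT3 luciferase reporter | Benchmarks: IL-6-only wells as 100% reference | Probe or stimulus: IL-6 (33 ng/mL) | Timing: Compound 1 h, then IL-6 6 h at 37 °C | Detection: Luminescence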
An asterisk follows results filed as active; i = inactive; ? = inconclusive; . = no result given.

SMILES | STAT3 blocker | HSV augment | KCC2 mod | STAT1 inh | STAT1 act | STAT3 act
O=c1cc(CSCc2ccc(Cl)cc2)[nH]c(=O)[nH]1 | . | i | -0.061 | . | . | .
COc1cccc(C(=O)/C=C/Nc2ccc(S(=O)(=O)Nc3cccc(C(C)=O)c3)cc2)c1 | 22 | i | -1.1 | 15 | 86 | 84
COc1ccccc1OCc1ccc(C(=O)N(C)C)o1 | 11 | i | 0.34 | -8 | 107 | 94
CNC(=S)N/N=C/c1ccc(C(C)C)cc1 | 18 | i | . | -39 | 129* | 91
CSc1cccc(NC(=O)c2cnn3ccccc23)c1 | . | i | -2.2 | . | . | .
Cc1ccc(COc2ccc(Br)cc2/C=N/O)cc1 | 19 | i | -0.28 | -39 | 135* | 89
Cc1cc(O)cc2c1C(c1ccc(F)cc1)CC1(CC(C)(C)NC(=S)N1)O2 (stereo unspecified) | -18 | i | 1.4 | -5 | 103 | 117
COc1ccc(NC(=S)N/N=C/c2ccc(F)c(F)c2)cc1 | . | i | 1.2 | . | . | .
COC(=O)c1ccc(COC(=O)c2ccccn2)cc1 | 0 | i | 0.83 | -36 | 133* | 103
COc1ccccc1Cn1c(SCC(N)=O)nc2c(oc3ccccc32)c1=O | 10 | i | 1.6 | -11 | 108 | 98
O=C(/C=C/c1ccc2c(c1)OCO2)Nc1nc2ccccc2s1 | -2 | i | 0.59 | -51 | 146* | 97
CCCCNC(=O)c1onc(CSc2cc(C)ccc2C)c1C(=O)O | -1 | i | -0.71 | -3 | 102 | 107
CC(C)C(=O)NNc1nc2ccccc2s1 | 17 | i | 0.2 | -35 | 132* | 88
O=C(COC(=O)c1cccnc1Cl)c1ccccc1 | 1 | i | -0.13 | -33 | 130* | 103
O=C(Nc1ccccc1[N+](=O)[O-])c1cccnc1Cl | 3 | i | 0.2 | 3 | 97 | 100
COC(=O)C1C(=O)c2c([nH]c(C(=O)OC3CCCC3)c2C)CC1C (stereo unspecified) | -9 | i | . | -57 | 144* | 108
COc1cc(NC(=O)COc2ccccc2[N+](=O)[O-])ccc1NC(=O)c1cccs1 | 24 | i | -0.48 | -44 | 141* | 83
O=C(CN1CCCc2ccccc21)N/N=C/c1c(O)ccc2ccccc12 | 16 | i | -0.48 | -5 | 105 | 89
CCn1nc2cc(C(=O)NCCc3cccs3)ccc2c1OC | 4 | i | 1.4 | -37 | 133* | 103
Cc1nn(-c2cccc([N+](=O)[O-])c2)c(N)c1-c1ccccc1 | 0 | i | -0.82 | -44 | 142* | 108
COc1ccc2oc(=O)c(-c3cn4ccc(C)cc4n3)cc2c1 | 16 | i | 0.36 | -24 | 120 | 89
COc1ccc(NC(=S)NC(=O)c2ccccc2Cl)cc1 | 14 | i | 21* | -18 | 115 | 90
S=c1[nH]c2ccccc2o1 | -38 | i | 0.16 | 6 | 94 | 133*
COc1ccc2nc(SC)c(C#N)cc2c1 | 26 | i | . | -12 | 110 | 82
CC(C)Oc1cccc(C(=O)NC2=NCCS2)c1 | 8 | i | 1.3 | -37 | 132* | 102
SMILES | STAT3 blocker | HSV augment | KCC2 mod | STAT1 inh | STAT1 act | STAT3 act
O=C(NCCCn1ccnc1)c1cc(-c2cccs2)on1 | -26 | i | . | -51 | 147* | 123
NNC(=O)c1ccc(O)cc1O | 6 | i | -0.073 | -4 | 104 | 94
Cc1ccc(-n2nc(-c3ccco3)cc2C(=O)O)c(C)c1 | 2 | i | -1.4 | -13 | 111 | 100
COC(=O)c1sccc1NC(=O)c1ccccc1 | 8 | i | -0.42 | -9 | 108 | 98
CC(=O)Cc1nsc(NC(=O)c2cccc(F)c2)n1 | 2 | i | -0.33 | -43 | 142* | 103
C/C(=N\NC(=O)c1ccc(Br)cc1)c1cccc(NC(=O)c2cccnc2)c1 | 7 | i | -0.94 | -13 | 110 | 103
Cc1ccc(NC(=O)c2noc3c2CCc2ccccc2-3)cc1 | -9 | i | . | -33 | 131* | 114
CC(=O)Nc1ccc(Nc2c([N+](=O)[O-])c(=O)n(-c3ccccc3)c3ccccc23)cc1 | 12 | i | . | 3 | 95 | 92
Nc1nc(CSc2ccccc2)nc(N2CCCCC2)n1 | -5 | i | -0.33 | -48 | 142* | 111
CC(/C=C/c1ccccc1)=N\NC(N)=S | 22 | i | 1.9 | -11 | 110 | 87
Nn1c(-c2cccs2)nc2sc3c(c2c1=O)CCCC3 | -28 | i | 1.1 | -45 | 142* | 128
COc1ccc2nc(NC(=O)Cc3cccs3)sc2c1 | 7 | i | . | -46 | 136* | 95
Cc1cc(NC(=O)c2cccc(S(=O)(=O)N3CCOCC3)c2)c2ccccc2n1 | 11 | i | -0.069 | 9 | 93 | 94
CCOC(=O)c1c(C)nc2c(C)cccn12 | 12 | i | . | -3 | 98 | 90
Cc1nn2c(nc1=O)NNC2(C)C(C)(C)C (stereo unspecified) | 4 | i | -0.59 | -1 | 99 | 101
O=C(Nc1cnc2ccccn2c1=O)c1ccc(Cl)cc1 | -8 | i | 0.45 | -33 | 130* | 109
Cc1cc2ncc(-c3cccc(Cl)c3)cn2n1 | -24 | i | -0.41 | -32 | 129* | 122
CS(=O)(=O)Nc1ccccc1C(=O)c1ccccc1 | 5 | i | 0.5 | 6 | 95 | 98
S=c1[nH]nc(COc2ccc3ccccc3c2)o1 | 0 | i | -5.7* | -4 | 103 | 102
COc1ccc(NC(=O)/C=C/c2ccc3c(c2)OCO3)cc1 | 15 | i | 0.11 | -35 | 131* | 88
COCCNc1ncnc2c1cnn2-c1ccc(Cl)cc1 | 25 | i | 1.9 | -62 | 156* | 85
Cc1cccc2nc(CSc3ccc(Cl)cc3)cn12 | 16 | i | -0.47 | -34 | 132* | 91
CC(C)CNS(=O)(=O)c1ccc(CCC(=O)NCc2ccncc2)cc1 | 1 | i | 0.16 | -6 | 104 | 105
COc1ccc(/C=N/Nc2ccc(C(=O)O)cc2)cc1OC | . | i | 0.007 | . | . | .
Cc1ccccc1-c1nc2sc3c(c2c(=O)n1N)CCCC3 | -8 | i | 0.46 | -50 | 146* | 104
O=C1CC(N2CCN(Cc3ccc4c(c3)OCO4)CC2)C(=O)N1CCc1ccccc1 (stereo unspecified) | 3 | i | 1.5 | 4 | 97 | 103
